Data as given in ChEMBL document CHEMBL5046287 (J Med Chem, 2022).
Active and inactive are the calls of the source. The rule behind the calls is not given here.

Columns and labels:
[1] = system: H431; assay: Cytotoxicity against human H431/14 LM cells assessed as reduction in cell viability at 50 to 200 uM incubated for 72 hrs in presence of docetaxel by AlamarBlue staining based analysis; format: functional; conditions: dose 50-200 µM
Summary of the method: (§1)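 Primary prostate epithelial cells (radical prostatectomy cancer or transurethral resection BPH) seeded at 5000 cells/well in SCM, 24 h at 37 °C, 5% CO2. Treated with inhibitor at 50 or 200 μM plus 1 nM docetaxel (DMSO stocks 200 mM) for 72 h. Alamar Blue added at 10% volume, 1–4 h at 37 °C. Viability is % of DMSO-treated control; triplicate, mean; paired two-tailed t-test.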

[2] = system: H517; assay: Cytotoxicity against human H517/15 RM cells assessed as reduction in cell viability incubated for 72 hrs by AlamarBlue staining based analysis; format: functional; conditions: dose 50-200 µM
Summary of the method: (§2)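 Primary prostate epithelial cells (cancer from radical prostatectomy, BPH from transurethral resection) plated 5000 cells/well in SCM for 24 h at 37 °C, 5% CO2, then given inhibitor alone at 50 or 200 μM (200 mM DMSO stocks) for 72 h. Alamar Blue at 10% of volume for 1–4 h. Viability is % of DMSO control; triplicate, mean.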

[3] = system: H488; assay: Cytotoxicity against human H488/14 RM cells assessed as reduction in cell viability incubated for 72 hrs by AlamarBlue staining based analysis; format: functional; conditions: dose 50-200 µM; summary of the method: as §2
[4] = system: H415; assay: Cytotoxicity against human H415/15 cells assessed as reduction in cell viability incubated for 72 hrs by AlamarBlue staining based analysis; format: functional; conditions: dose 50-200 µM; summary of the method: as §2
[5] = system: H568; assay: Cytotoxicity against human H568/15 RM cells assessed as reduction in cell viability at 50 to 200 uM incubated for 72 hrs in presence of docetaxel by AlamarBlue staining based analysis; format: functional; conditions: dose 50-200 µM; summary of the method: as §1
[6] = system: H568; assay: Cytotoxicity against human H568/15 RM cells assessed as reduction in cell viability incubated for 72 hrs by AlamarBlue staining based analysis; format: functional; conditions: dose 50-200 µM; summary of the method: as §2
[7] = biological target: T1, Aldehyde dehydrogenase, dimeric NADP-preferring (Homo sapiens, UniProt P30838); assay: Substrate activity at N-terminal-His6 tagged recombinant human ALDH3A1 at 10 uM […] by fluorimetric analysis relative to 4-NBA; format: ADME
T1 sequence (P30838 whole entry): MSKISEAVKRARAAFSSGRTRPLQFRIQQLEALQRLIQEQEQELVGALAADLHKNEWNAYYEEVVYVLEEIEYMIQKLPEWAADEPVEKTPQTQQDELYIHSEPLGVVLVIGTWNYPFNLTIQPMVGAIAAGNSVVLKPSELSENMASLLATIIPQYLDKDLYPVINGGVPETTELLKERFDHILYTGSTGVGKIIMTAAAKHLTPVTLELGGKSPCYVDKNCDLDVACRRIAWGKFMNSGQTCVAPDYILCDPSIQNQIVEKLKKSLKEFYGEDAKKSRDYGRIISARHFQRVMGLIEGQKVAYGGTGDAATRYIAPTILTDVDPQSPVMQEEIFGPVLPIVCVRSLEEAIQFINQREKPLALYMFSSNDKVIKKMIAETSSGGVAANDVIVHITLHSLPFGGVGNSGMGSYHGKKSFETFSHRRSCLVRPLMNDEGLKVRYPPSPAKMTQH
Summary of the method: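 Compound at 10 μM used as substrate in place of 4-NBA. Buffer 50 mM Tris–HCl, 5 mM DTT, pH 8.0, with 1 mM NADP+. NADPH fluorescence (ex 340/em 460 nm). Activity given as % of that with 10 μM 4-NBA; mean ± SE.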

[8] = system: H415; assay: Cytotoxicity against human H415/15 cells assessed as reduction in cell viability at 50 to 200 uM incubated for 72 hrs in presence of docetaxel by AlamarBlue staining based analysis; format: functional; conditions: dose 50-200 µM; summary of the method: as §1
[9] = system: H517; assay: Cytotoxicity against human H517/15 RM cells assessed as reduction in cell viability at 50 to 200 uM incubated for 72 hrs in presence of docetaxel by AlamarBlue staining based analysis; format: functional; conditions: dose 50-200 µM; summary of the method: as §1
[10] = biological target: T2, Aldehyde dehydrogenase, dimeric NADP-preferring (Homo sapiens) (UniProt P30838); assay: Inhibition of N-terminal-His6 tagged recombinant human ALDH3A1 assessed as remaining enzyme activity by measuring fluorescence of NADPH using 4-NBA and NADP+ as substrate at 10 uM by fluorimetric analysis relative to control
T2 sequence (whole entry): T1 sequence (P30838 whole entry)
Summary of the method: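 Single-point screen at 10 μM inhibitor, 1% DMSO final. Enzyme in 50 mM Tris–HCl, 5 mM DTT, pH 8.0, with 1 mM NADP+ and 4-NBA at 31 and 250 μM. NADPH fluorescence (ex 340/em 460 nm) or absorbance at 340 nm. Enzyme kept 50–100-fold below substrate; result is % remaining activity.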

[11] = biological target: T3, Aldehyde dehydrogenase 1A1 (Homo sapiens, UniProt P00352); assay: Substrate activity at N-terminal-His6 tagged recombinant human ALDH1A1 at 10 uM […] by fluorimetric analysis relative to hexanal; format: ADME
T3 sequence (P00352 whole entry): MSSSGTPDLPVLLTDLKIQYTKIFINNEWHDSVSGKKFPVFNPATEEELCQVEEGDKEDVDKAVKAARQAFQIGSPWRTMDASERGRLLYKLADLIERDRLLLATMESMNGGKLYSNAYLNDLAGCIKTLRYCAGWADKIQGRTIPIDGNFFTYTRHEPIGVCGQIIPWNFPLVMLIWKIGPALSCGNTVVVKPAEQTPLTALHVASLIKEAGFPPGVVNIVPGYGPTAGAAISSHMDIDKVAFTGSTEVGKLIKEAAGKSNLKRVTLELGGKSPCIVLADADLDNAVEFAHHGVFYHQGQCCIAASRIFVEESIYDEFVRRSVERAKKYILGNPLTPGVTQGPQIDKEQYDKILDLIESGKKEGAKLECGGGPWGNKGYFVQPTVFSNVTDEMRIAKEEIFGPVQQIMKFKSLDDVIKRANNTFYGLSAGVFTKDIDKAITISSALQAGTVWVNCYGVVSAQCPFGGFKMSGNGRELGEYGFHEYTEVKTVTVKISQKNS
Summary of the method: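 Compound at 10 μM used as substrate in place of hexanal. Buffer 50 mM HEPES, 0.5 mM EDTA, 0.5 mM DTT, pH 8.0, with 500 μM NAD+. NADH fluorescence (ex 340/em 460 nm). Activity given as % of that with 10 μM hexanal; mean ± SE.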

[12] = system: H431; assay: Cytotoxicity against human H431/14 LM cells assessed as reduction in cell viability incubated for 72 hrs by AlamarBlue staining based analysis; format: functional; conditions: dose 50-200 µM; summary of the method: as §2
[13] = system: H488; assay: Cytotoxicity against human H488/14 RM cells assessed as reduction in cell viability at 50 to 200 uM incubated for 72 hrs in presence of docetaxel by AlamarBlue staining based analysis; format: functional; conditions: dose 50-200 µM; summary of the method: as §1
[14] = system: PC-3; assay: Antiproliferative activity against human PC-3 cells expressing ALDH1A1 and ALDH3A1 assessed as reduction in cell survival measured after 96 hrs by MTT assay; format: functional, cell-based; conditions: PC-3, 96 h
Summary of the method: (§3)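 Adherent prostate cancer cells seeded in 96-well plates, left overnight at 37 °C, 5% CO2, 100% humidity, then exposed to compounds at 12.5–200 μM for 96 h. Read-out: MTT (0.5 mg/mL) added for 4 h at 37 °C, formazan dissolved in DMSO, absorbance at 540 nm. IC50 from five-dose screen.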

[15] = system: LNCaP; assay: Antiproliferative activity against human LNCaP cells expressing ALDH1A3 assessed as reduction in cell survival measured after 96 hrs by MTT assay; format: functional, cell-based; summary of the method: as §3
[16] = system: DU-145; assay: Antiproliferative activity against human DU145 cells expressing ALDH1A1 assessed as reduction in cell survival measured after 96 hrs by MTT assay; format: functional, cell-based; conditions: DU-145, 96 h; summary of the method: as §3
[17] = biological target: T2, Aldehyde dehydrogenase, dimeric NADP-preferring (Homo sapiens); assay: Inhibition of N-terminal-His6 tagged recombinant human ALDH3A1 using 4-NBA as substrate in absence of NADP+ by fluorimetric analysis
Summary of the method: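 The standard 5-min preincubation of enzyme with inhibitor was run without NADP+, and compared with preincubation including cofactor. Fluorimetric NADPH read-out; mean ± SE.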

SMILES | Activity [10] | Activity [2] | Activity [3] | Activity [4] | Activity [6] | Activity [12] | also measured
CCCN(CCC)c1ccc(C=O)cc1C | < 15% | – | – | – | – | – | IC50 [14]: 106 µM; IC50 [15]: 61 µM; IC50 [16]: 103 µM
CCCN(CCC)c1ccc(C=O)cc1OC | – | – | – | – | – | – | IC50 [14]: 75 µM; IC50 [15]: 50 µM; IC50 [16]: 71 µM
CCN(CC)c1ccc(C=O)cc1 | – | Dose-Dependent Effect | Dose-Dependent Effect | Dose-Dependent Effect | Dose-Dependent Effect | Dose-Dependent Effect | –

Now from value to compound, other results behind:

Activity [10] | SMILES | Activity [2] | Activity [3] | Activity [4] | Activity [6] | Activity [12] | also measured
< 15% | CCCN(CCC)c1ccc(C=O)cc1Br | Dose-Dependent Effect | Dose-Dependent Effect | Dose-Dependent Effect | Dose-Dependent Effect | Dose-Dependent Effect | Activity [1]: Active; Activity [5]: Active; Activity [7]: < 5%; Activity [8]: Active; Activity [9]: Active; Activity [11]: 3.14%; Activity [13]: Active
< 15% | CCCN(CCC)c1ccc(C=O)cc1 | – | – | – | – | – | –
< 15% | CCCN(CCC)c1ccc(C=O)cc1[N+](=O)[O-] | Dose-Dependent Effect | Dose-Dependent Effect | Dose-Dependent Effect | Dose-Dependent Effect | Dose-Dependent Effect | Activity [1]: Active; inhibition [17]: Active; Activity [5]: Active; Activity [8]: Active; Activity [9]: Active; Activity [13]: Active
< 15% | CCCN(CCC)c1ccc(C=O)cc1Cl | – | – | – | – | – | –
